A value given as a limit tells only on which side of the number the result lay.

The test system of series [1] is LS174T. In words: The compound was evaluated for the cytotoxicity towards LS174T cells. Conditions: Homo sapiens. It is filed as functional, cell-based. The procedure, abridged: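 LS174T human colon adenocarcinoma cells (CEA-expressing) exposed to graded inhibitor, 0.01–500 μM in medium, for 1 h at 37 °C. Cells were washed once, grown a further 6 days, and survival was read by SRB assay to give IC50.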

Series [2] relates to LS174T. In words: The compound was evaluated for the cytotoxicity in conjugate with F(ab')2-A5B7-CPG2 against LS174T cells. Type of series: functional, cell-based. As to conditions: Homo sapiens. The procedure, abridged:
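They then received graded prodrug (0.01–500 μM in medium) for 1 h at 37 °C to generate the phenol mustard in situ. After a wash and a further 6 days, survival was measured by SRB assay.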

Series [3] relates to LS174T. In words: Cytotoxicity in conjugate with F(ab')2-A5B7-CPG2 and 2-(4-Methoxy-phenylsulphanylcarbonylamino)-pentanedioic acid at a concentration of 50 uM against LS174T cells. Type of series: functional, cell-based. As to conditions: Homo sapiens. The procedure, abridged: (§1)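 LS174T human colon adenocarcinoma cells (CEA-expressing) were exposed to F(ab')2-A5B7-CPG2 conjugate (3.32 μg/mL, 0.505 U/mL) for 1 h at 37 °C and washed twice to remove unbound conjugate. They were then exposed for 1 h at 37 °C to graded prodrug plus the stated fixed CPG2 inhibitor level (25 or 50 μM). After a wash, cells grew 6 days; survival was measured by SRB assay.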

Series [4] relates to LS174T. Briefly: Cytotoxicity in conjugate with F(ab')2-A5B7-CPG2 and 2-(4-Methoxy-phenylsulphanylcarbonylamino)-pentanedioic acid at a concentration of 25 uM against LS174T cells. Type of series: functional, cell-based. Conditions: Homo sapiens. Summed up: as §1
For series [5], the system named is LS174T. Briefly: Cytotoxicity in conjugate with 2-(4-Methoxy-phenylsulphanylcarbonylamino)-pentanedioic acid at a concentration of 50 micuM against LS174T cells. It is filed as functional, cell-based. Conditions: Homo sapiens.
The test system of series [6] is LS174T. Briefly: The compound was evaluated for the cytotoxicity with the compound alone against LS174T cells. Type of series: functional, cell-based. As to conditions: Homo sapiens. The procedure, abridged: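 LS174T cells were exposed to graded compound alone (0.01–500 μM in medium) for 1 h at 37 °C, with no conjugate. Cells were washed once with medium and cultured a further 6 days. Survival was measured by sulforhodamine B (SRB) assay.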

Series [7] can be described thus: The compound was evaluated for the apparent Vmax through Lineweaver-Burke Plot of MTX turnover by CPG2 at a concentration of 0.5 (uM). Type of series: ADME. The procedure, abridged:
(§2)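 CPG2 (10 μL of 28.66 μg/mL stock) in a 1-mL cuvette; reaction started with 990 μL methotrexate (3.077–70 μM) alone or with inhibitor at fixed 0.5 or 1.0 μM (final). Buffer was 0.1 M Tris-HCl pH 7.3, 0.1 mM ZnCl2, 37 °C. A320 decrease over 0–60 s gave initial velocities; apparent Vmax came from Lineweaver–Burk plots.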

Series [8] can be described thus: The compound was evaluated for the apparent Vmax through Lineweaver-Burke Plots of MTX turnover by CPG2 at a concentration of 1 (uM). Type of series: ADME. Summed up:
as §2

The nature of series [9]: The compound was evaluated for the apparent Vmax through Lineweaver-Burke Plots of MTX turnover by CPG2 at a concentration of 0 (uM). Type of series: ADME. The procedure, abridged:
as §2

Compound `Cc1cccc(SC(=O)NC(CCC(=O)O)C(=O)O)c1` (stereo not given) came in with an IC50 in series [1] greater than 500 µM.
As for `Cc1ccc(SC(=O)NC(CCC(=O)O)C(=O)O)cc1` (stereo not given), the IC50 in series [1] is greater than 500 µM.
With `Nc1ccc(SC(=O)NC(CCC(=O)O)C(=O)O)cc1` (stereo not given), it took 416 µM to reach half-maximal inhibition in series [1] (IC50).
On the same count and under the same terms, as for `COc1ccc(SC(=O)N[C@@H](CCC(=O)O)C(=O)O)cc1`, the figure is greater than 500 µM.
Consider `O=C(O)CCC(NC(=O)Oc1ccc(N(CCCl)CCCl)cc1)C(=O)O` (stereo not given), for which the IC50 in series [2] amounted to 0.8 µM; in series [3], 16.2 µM; in [4], 3.3 µM; in series [5], 24 µM; in [6] it was 23.2 µM.
Compound `COc1cccc(SC(=O)NC(CCC(=O)O)C(=O)O)c1` (stereo not given) had an IC50 in series [1] greater than 500 µM.
For `Nc1cccc(SC(=O)NC(CCC(=O)O)C(=O)O)c1` (stereo not given), the IC50 in series [1] is greater than 500 µM.
Compound `COc1ccc(SC(=O)N[C@H](CCC(=O)O)C(=O)O)cc1` returned an IC50 in [1] greater than 500 µM. Also, the Vmax in series [7] stood at 47.7 µM/min; in series [8] it was 42.3 µM/min; in [9] it was 80 µM/min.

By IC50 is commonly meant the concentration that inhibits the measured activity by half. A lower IC50 goes with greater potency in that assay. By Vmax is commonly meant the top rate of the reaction or transport when substrate is in excess.

The values are drawn from ChEMBL document CHEMBL1132614, “Novel inhibitors of carboxypeptidase G2 (CPG2): potential use in antibody-directed enzyme prodrug therapy” (J Med Chem, 1999).
